As a reminder, the pEC50 is the negative decadic logarithm of the EC50, by convention in mol/L.

The values that follow come from ChEMBL document CHEMBL3870322, “New telmisartan-derived PPARγ agonists: Impact of the 3D-binding mode on the pharmacological profile” (Eur J Med Chem, 2016).

pEC50: −log10 of the molar value. Calls of active or inactive are those of the source. No cut-off for these calls is given here.

Series [1] in a line: (§1) Growth inhibition of human LNCAP cells expressing PPARgamma at 50 uM after 72 hrs by crystal violet staining based assay. In kind it is functional. As to conditions: read-out: GI. A digest of the protocol: (§2)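 Cells seeded in complete DMEM, LNCaP at 5×10⁴/well on poly-D-lysine-coated wells, COS-7 at 3×10⁴/well. After 24 h at 37 °C, compound added at 50 µM final (DMSO vehicle). Exposure 72 h, then PBS wash, fixation in 1% […]/PBS, crystal violet staining of chromatin, absorbance 590 nm. Biomass given as % of vehicle control; mean SD of at least two independent experiments.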

Series [2] addresses T1, Peroxisome proliferator-activated receptor gamma (Mus musculus, UniProt P37238).
T1 sequence (P37238 whole entry): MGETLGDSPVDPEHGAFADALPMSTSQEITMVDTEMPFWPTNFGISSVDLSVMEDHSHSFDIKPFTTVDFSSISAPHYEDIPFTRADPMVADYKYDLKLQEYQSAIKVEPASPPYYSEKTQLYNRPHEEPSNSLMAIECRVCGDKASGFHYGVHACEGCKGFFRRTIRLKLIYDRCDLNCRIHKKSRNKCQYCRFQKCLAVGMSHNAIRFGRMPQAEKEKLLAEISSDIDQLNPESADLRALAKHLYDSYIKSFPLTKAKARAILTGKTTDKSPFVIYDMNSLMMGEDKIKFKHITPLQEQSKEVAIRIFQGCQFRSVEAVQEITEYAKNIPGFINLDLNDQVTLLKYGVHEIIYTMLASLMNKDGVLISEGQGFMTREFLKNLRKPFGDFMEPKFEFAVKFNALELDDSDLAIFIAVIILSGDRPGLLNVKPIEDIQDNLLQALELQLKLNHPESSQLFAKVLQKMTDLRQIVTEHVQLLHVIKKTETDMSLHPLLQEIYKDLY
In words: Full agonist activity at PPARgamma in mouse 3T3L1 preadipocytes assessed as increase in insulin induced adipocyte differentiation by measuring triglyceride accumulation at 10 uM after 9 days by Oil-Red O staining based assay relative to control. In kind it is cell-based. As to conditions: 216 h. A digest of the protocol: (§3)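 Postconfluent 3T3-L1 cells (DMEM, 10% FCS) differentiated over 9 days: 3 days with insulin (0.17 µM) plus dexamethasone (1 µM), 3 days with insulin (0.17 µM), then 3 days medium alone. Compound present throughout at 1 or 10 µM; DMSO vehicle. Day 9: PBS wash, Oil-Red O staining 1 h, dye extracted with 80% isopropanol, A515 read, expressed as ratio to vehicle; mean SD, three independent experiments.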

Series [3] has as its target T2, Peroxisome proliferator-activated receptor gamma (Homo sapiens) (UniProt P37231).
T2 sequence (whole entry): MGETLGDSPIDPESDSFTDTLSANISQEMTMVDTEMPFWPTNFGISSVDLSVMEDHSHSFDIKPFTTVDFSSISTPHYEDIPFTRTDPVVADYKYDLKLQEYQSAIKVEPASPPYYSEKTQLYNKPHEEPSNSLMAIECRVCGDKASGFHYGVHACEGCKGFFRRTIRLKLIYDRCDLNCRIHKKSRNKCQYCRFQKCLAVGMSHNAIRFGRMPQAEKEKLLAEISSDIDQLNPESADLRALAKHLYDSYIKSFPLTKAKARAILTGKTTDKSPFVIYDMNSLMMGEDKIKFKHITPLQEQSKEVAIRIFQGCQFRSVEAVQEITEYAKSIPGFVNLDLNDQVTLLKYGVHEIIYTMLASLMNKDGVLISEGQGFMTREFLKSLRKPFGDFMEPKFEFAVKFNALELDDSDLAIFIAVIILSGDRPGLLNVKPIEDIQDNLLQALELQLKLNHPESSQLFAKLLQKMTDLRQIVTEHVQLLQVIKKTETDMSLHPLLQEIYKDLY
In words: Intrinsic activity at Gal4 fused PPARgamma LBD (unknown origin) expressed in African green monkey COS7 cells after 42 hrs by luciferase assay relative to pioglitazone. The class given is cell-based. As to conditions: COS-7. A digest of the protocol: (§4)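 COS-7 cells (10⁴/well, 24 h, 37 °C, 5% CO₂) transfected in serum-free medium with pGal5-TK-Luc, pGal4-hPPARγ-LBD and pRenilla-CMV (Lipofectamine 2000). After 4 h, compound or DMSO added across a concentration series. Dual-luciferase readout at 42 h, firefly normalized to Renilla. Maximal activation expressed as % of pioglitazone. Mean SD of three independent experiments, each run in triplicate.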

Series [4] has as its target T3, Peroxisome proliferator-activated receptor gamma (Homo sapiens, UniProt P37231).
T3 sequence (P37231 whole entry): T2 sequence (whole entry)
The series is described as follows: Transactivation at Gal4 fused PPARgamma LBD (unknown origin) expressed in African green monkey COS7 cells after 42 hrs by luciferase assay. In kind it is cell-based, COS-7.

A short description of series [5]: Growth inhibition of African green monkey COS7 cells at 50 uM after 72 hrs by crystal violet staining based assay. As to conditions: chlorocebus aethiops; for growth inhibition (GI): cos-7, 72 h, 50 µM; for inhibition at 72 h, 50 µM: COS7 cells, read-out: GI. The class given is cell-based, COS-7. A digest of the protocol:
as §2

Series [6] addresses T1, Peroxisome proliferator-activated receptor gamma. In words: Full agonist activity at PPARgamma in mouse 3T3L1 preadipocytes assessed as increase in insulin induced adipocyte differentiation by measuring triglyceride accumulation at 1 to 10 uM after 9 days by Oil-Red O staining based assay relative to control. The class given is cell-based. As to conditions: 216 h.
In another series the test system is 3T3-L1. In words: Induction of triglyceride accumulation in insulin-stimulated mouse 3T3L1 preadipocytes at 10 uM after 9 days by Oil-Red O staining based assay relative to control.
Series [7] deals with T2, Peroxisome proliferator-activated receptor gamma (Homo sapiens). In words: Intrinsic activity at Gal4 fused PPARgamma LBD (unknown origin) expressed in African green monkey COS7 cells at 20 uM after 42 hrs by luciferase assay relative to pioglitazone. In kind it is cell-based. As to conditions: COS-7. The method in brief:
as §4

The next series concerns LNCaP. The series is described as §1. In kind it is functional. The method in brief:
as §2

Series [8] addresses T1, Peroxisome proliferator-activated receptor gamma. In words: Full agonist activity at PPARgamma in mouse 3T3L1 preadipocytes assessed as increase in insulin induced adipocyte differentiation by measuring triglyceride accumulation at 1 uM after 9 days by Oil-Red O staining based assay. The class given is cell-based. As to conditions: 216 h. The method in brief: as §3

On to `CCCc1cc2ccccc2n1Cc1ccc(-c2ccccc2C(=O)O)cc1`, for which the inhibition of growth at 50 µM in [1] lay within 27.4 to 54.1%. For the same molecule, the “fold change (FC)” value in [2] is listed as > 3. Further, the %max in [3] turned out to be 40%. In series [4], this molecule gave a pEC50 of 5.73.

Turning to `CCCCCc1nc2ccccc2n1Cc1ccc(-c2ccccc2C(=O)O)cc1`, in [5], the “growth inhibition (GI)” value is “Non-Toxic”. Moreover, the %max in series [3] was found to be 55.4%. The pEC50 in [4] is 6.40. Besides, the result in series [6] was Active.

`CCCc1nc2ccccc2n1Cc1ccc(-c2ccccc2C(=O)O)cc1`: the “fold change (FC)” value in the series with 3T3-L1 is 3.2. Further, the “growth inhibition (GI)” value in [5] is recorded as “Non-Toxic”. This molecule also registered a %max in series [3] of 49.6%. This molecule also gave a pEC50 in [4] of 5.38.

The molecule `CCCC1Sc2ccccc2N1Cc1ccc(-c2ccccc2C(N)=O)cc1` (stereo not given) showed a %max in series [7] of 33.1%. Also, the inhibition at 72 h, 50 µM in series [5] is 69.2%. In addition, the inhibition of growth at 50 µM in [1] is 79%.

As to `CCCc1nc2ccccc2n1Cc1ccc(-c2cccc(C(=O)O)c2)cc1`, the “fold change (FC)” value in the series with 3T3-L1 was 2.5. For the same molecule, the “growth inhibition (GI)” value in [5] is “Non-Toxic”. For the same molecule, in series [3], the %max is 44.7%. In series [4], this molecule had a pEC50 of 5.20.

Take `CCCc1cc2ccccc2n1Cc1ccc(-c2ccccc2C(N)=O)cc1`: the inhibition of growth at 50 µM in [1] was in the range of 27.4 to 54.1%. In [3], this molecule returned a %max of 11%.

Take `CCCCCCc1nc2ccccc2n1Cc1ccc(-c2ccccc2C(=O)O)cc1`: the “growth inhibition (GI)” value in series [5] is recorded as “Non-Toxic”. Also, the %max in [3] was found to be 75%. The molecule also showed a pEC50 in [4] of 6.68. Also, in series [6], the outcome was Active.

As for `CCCc1nc2ccccc2n1Cc1ccc(-c2ccccc2C#N)cc1`, the inhibition at 72 h, 50 µM in series [5] was 61.9%. The inhibition of growth at 50 µM in series [1] came to 61.9%. The %max in series [3] came to 51.3%. In series [4], this molecule had a pEC50 of 5.30.

For the molecule `CCc1ccc(CCOc2ccc(CC3SC(=O)NC3=O)cc2)nc1` (stereo not given) [PIOGLITAZONE], the “growth inhibition (GI)” value in series [5] is reported as “Non-Toxic”. For the same molecule, the inhibition of growth at 50 µM in series [1] stood at 55.8%.

With `CCCc1nc2c(C)cc(-c3nc4ccccc4n3C)cc2n1Cc1ccc(-c2ccccc2C(=O)O)cc1` [TELMISARTAN], the “growth inhibition (GI)” value in [5] is “Non-Toxic”. In addition, the “fold change (FC)” value in [2] is 2. Moreover, the %max in series [3] stood at 50.9%. Further, in [4], the pEC50 is 5.33.

Regarding `CCCCCCCc1nc2ccccc2n1Cc1ccc(-c2ccccc2C(=O)O)cc1`, in [5], the “growth inhibition (GI)” value is reported as “Non-Toxic”. Besides, the %max in series [3] worked out at 82.5%. The same molecule had a pEC50 in [4] of 6.77. Moreover, the result in [6] was Active.

On to `CCCCCc1nc2ccccc2n1Cc1ccc(-c2ccccc2C(N)=O)cc1`, for which the “growth inhibition (GI)” value in [5] is “Toxic”. Moreover, the “growth inhibition (GI)” value with LNCaP is “Active”. Moreover, the %max in [3] stood at 16.2%. Further, the result in series [8] was Active. Besides, the pEC50 in [4] was 5.41.

As to `CCCCCCc1nc2ccccc2n1Cc1ccc(-c2ccccc2C(N)=O)cc1`, the inhibition at 72 h, 50 µM in series [5] was 92.8%. The inhibition of growth at 50 µM in series [1] was determined as 78.5%. The %max in [3] was found to be 37.8%. Moreover, the outcome in [8] was Active. The pEC50 in series [4] was 5.51.

Consider `CCCCCCCc1nc2ccccc2n1Cc1ccc(-c2ccccc2C(N)=O)cc1`, for which the “growth inhibition (GI)” value in [5] is on record as “Toxic”. Also, in the series on LNCaP, the “growth inhibition (GI)” value is “Active”. The %max in [3] worked out at 32.8%. The outcome in [8] was Active. Moreover, the pEC50 in [4] is 6.08.

As for `CCCc1nc2ccccc2n1Cc1ccc(-c2ccc(C(=O)O)cc2)cc1`, the “fold change (FC)” value in the series with 3T3-L1 is given as 1.2. For the same molecule, in series [5], the “growth inhibition (GI)” value is listed as “Non-Toxic”. In [3], this molecule returned a %max of 84.1%. This molecule had a pEC50 in series [4] of 5.73.

Consider `CCCc1nc2ccccc2n1Cc1ccc(-c2ccccc2C(N)=O)cc1`, for which the inhibition at 72 h, 50 µM in series [5] came out at 33%. Further, the inhibition of growth at 50 µM in series [1] came out at 33%. The %max in series [3] came out at 21.1%. Also, in series [4], the pEC50 was 5.50.

For `CCCC1Sc2ccccc2N1Cc1ccc(-c2ccccc2C(=O)O)cc1` (stereo not given), the “growth inhibition (GI)” value in series [5] is “Non-Toxic”. The “fold change (FC)” value in series [2] is recorded as > 3. This molecule displayed a %max in series [3] of 57.4%. In addition, the pEC50 in series [4] is 5.98.

For `CCCc1cc2ccccc2n1Cc1ccc(-c2ccccc2C#N)cc1`, the inhibition at 72 h, 50 µM in series [5] is 36.8%. The inhibition of growth at 50 µM in series [1] fell in the range of 27.4 to 54.1%. This molecule displayed a %max in series [3] of 21.7%. The pEC50 in [4] is 5.10.
